Results: ChEMBL document CHEMBL1128557, “Synthesis, antitumor activity, and chemical properties of silaplatin and related platinum (II) and platinum (IV) complexes derived from beta-silyl amines” (J Med Chem, 1995)
Where “and” joins values, the source holds several entries; their conditions need not be identical. Equal entries are not always repeated.

Columns and labels:
[1] = tested on: Tumor Cell line; test: Evaluated in vitro for the log10 molecular concentration that caused 50 % inhibition of tumor growth of 60 human tumor cell lines; type: functional, cell-based
Summary of the method: (§1)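 Cells preincubated 24 h, then exposed to the agent at five 10-fold dilutions (0.01–100 μM for the platinum complexes) for 48 h. Cells fixed in situ and stained; solubilized stain read spectrophotometrically. Panel of leukemia, non-small-cell lung, ovarian and renal lines. Log GI50 or TGI taken per cell line in one experiment, then averaged across lines.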

[2] = tested on: Tumor Cell line; test: Evaluated in vitro for the log10 molecular concentration that caused […] tumor growth of 60 human tumor cell lines.; type: functional, cell-based; summary of the method: as §1
[3] = tested on: Tumor Cell line; test: The compound was evaluated in vitro for the log10 molecular concentration that caused 50 % of 60 human tumor cell line kills; type: ADME, cell-based
Summary of the method: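 Human tumor cell lines (leukemia, non-small-cell lung, ovarian, renal) were preincubated 24 h. Platinum complexes were then added as five 10-fold dilutions, 0.01–100 μM, for 48 h, followed by in situ fixation and staining, with solubilized stain read spectrophotometrically. Log LC50 (50% cell kill) was averaged across cell lines within one experiment.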

[4] = tested on: Mus musculus; test: The compound was evaluated for the median survival time (MST) in mice infected with cisplatin sensitive L1210 Leukemia (dose 10 mg/kg, ip), day 5; type: functional, organism-based; parameters: dose 10 mg/kg
Summary of the method: (§2)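 CD2F1 mice implanted ip on day 0 with 10^5 L1210/0 (parent) leukemia cells, in groups of 6 or 10 (20 or 30 controls). Complexes given ip in saline plus Tween 80 on days 1, 5 and 9. BWC is the group mean weight change, day 5 minus day 1. MST is median survival and %ILS is calculated from MST, both from dying mice only, excluding day 30 survivors.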

[5] = tested on: Mus musculus; test: The compound was evaluated for the mean body weight change (BWC) in mice infected with cisplatin resistant L1210 Leukemia (dose 5 mg/kg, ip),day 1; type: functional, organism-based; parameters: dose 5 mg/kg
Summary of the method: (§3)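 CD2F1 mice, 6 or 10 per dose group (20 or 30 controls), were implanted ip on day 0 with 10⁵ L1210/0 (parent) or L1210/cisplatin (resistant) leukemia cells. Complexes were given ip in saline plus Tween 80 on days 1, 5 and 9. Read-out was mean body weight change per group, day 5 minus day 1. Sensitive and resistant arms ran simultaneously from the same preparations.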

[6] = tested on: Mus musculus; test: The compound was evaluated for the mean body weight change (BWC) in mice infected with cisplatin sensitive L1210 Leukemia (dose 40 mg/kg, ip),day 1; type: functional, organism-based; parameters: dose 40 mg/kg; summary of the method: as §2
[7] = tested on: Mus musculus; test: The compound was evaluated for the mean body weight change (BWC) in mice infected with cisplatin sensitive L1210 Leukemia (dose 40 mg/kg, ip),day 5; type: functional, organism-based; parameters: dose 40 mg/kg; summary of the method: as §2
[8] = tested on: Mus musculus; test: The compound was evaluated for the mean body weight change (BWC) in mice infected with cisplatin sensitive L1210 Leukemia (dose 20 mg/kg, ip),day 1; type: functional, organism-based; parameters: dose 20 mg/kg; summary of the method: as §3
[9] = tested on: Mus musculus; test: The compound was evaluated for the median survival time (MST) in mice infected with cisplatin sensitive L1210 Leukemia (dose 20 mg/kg, ip), day 1; type: functional, organism-based; parameters: dose 20 mg/kg; summary of the method: as §2
[10] = tested on: Mus musculus; test: The compound was evaluated for the mean body weight change (BWC) in mice infected with cisplatin resistant L1210 Leukemia (dose 20 mg/kg, ip),day 1; type: functional, organism-based; parameters: dose 20 mg/kg; summary of the method: as §3
[11] = tested on: Mus musculus; test: The compound was evaluated for the median survival time (MST) in mice infected with cisplatin resistant L1210 Leukemia (dose 30 mg/kg, ip), day 1; type: functional, organism-based; parameters: dose 30 mg/kg
Summary of the method: (§4)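 On day 0, 10⁵ parent or cisplatin-resistant L1210 cells were implanted ip into CD2F1 mice, 6 or 10 per dose group (20 or 30 controls). Dosing was ip on days 1, 5 and 9 in saline plus Tween 80. Median survival time was taken from dying mice only, excluding day-30 survivors. Both sublines were tested concurrently.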

[12] = species: Mus musculus; test: The compound was evaluated for the percentage increase in life span (ILS) based on dying mice only (excludes day survivors) for following doses against L1210 Leukemia cell line, day1; type: functional, organism-based; summary of the method: as §2
[13] = tested on: Mus musculus; test: The compound was evaluated for the mean body weight change (BWC) in mice infected with cisplatin sensitive L1210 Leukemia (dose 20 mg/kg, ip),day 9; type: functional, organism-based; parameters: dose 20 mg/kg; summary of the method: as §2
[14] = tested on: Mus musculus; test: The compound was evaluated for the mean body weight change (BWC) in mice infected with cisplatin resistant L1210 Leukemia (dose 15 mg/kg, ip),day 1; type: functional, organism-based; parameters: dose 15 mg/kg; summary of the method: as §3
[15] = species: Mus musculus; test: The compound was evaluated for the percentage increase in life span (ILS) based on dying mice only (excludes day 10 survivors) for following doses against L1210 Leukemia cell line, day5; type: functional, organism-based
[16] = tested on: Mus musculus; test: The compound was evaluated for the median survival time (MST) in mice infected with cisplatin sensitive L1210 Leukemia (dose 40 mg/kg, ip), day 9; type: functional, organism-based; parameters: dose 40 mg/kg; summary of the method: as §2
[17] = species: Mus musculus; test: The compound was evaluated for the percentage increase in life span (ILS) based on dying mice only (excludes day 15 survivors) for following doses against L1210 Leukemia cell line, day1; type: functional, organism-based
[18] = tested on: Mus musculus; test: The compound was evaluated for the median survival time (MST) in mice infected with cisplatin sensitive L1210 Leukemia (dose 30 mg/kg, ip), day 1; type: functional, organism-based; parameters: dose 30 mg/kg; summary of the method: as §2
[19] = tested on: Mus musculus; test: The compound was evaluated for the median survival time (MST) in mice infected with cisplatin sensitive L1210 Leukemia (dose 15 mg/kg, ip), day 1; type: functional, organism-based; parameters: dose 15 mg/kg; summary of the method: as §2
[20] = tested on: Mus musculus; test: The compound was evaluated for the mean body weight change (BWC) in mice infected with cisplatin sensitive L1210 Leukemia (dose 5 mg/kg, ip),day 1; type: functional, organism-based; parameters: dose 5 mg/kg; summary of the method: as §2
[21] = tested on: Mus musculus; test: The compound was evaluated for the mean body weight change (BWC) in mice infected with cisplatin sensitive L1210 Leukemia (dose 15 mg/kg, ip),day 1; type: functional, organism-based; parameters: dose 15 mg/kg; summary of the method: as §2
[22] = tested on: Mus musculus; test: The compound was evaluated for the median survival time (MST) in mice infected with cisplatin sensitive L1210 Leukemia (dose 80 mg/kg, ip), day 9; type: functional, organism-based; parameters: dose 80 mg/kg; summary of the method: as §2
[23] = tested on: Mus musculus; test: The compound was evaluated for the mean body weight change (BWC) in mice infected with cisplatin sensitive L1210 Leukemia (dose 80 mg/kg, ip),day 9; type: functional, organism-based; parameters: dose 80 mg/kg; summary of the method: as §2
[24] = species: Mus musculus; test: The compound was evaluated for the percentage increase in life span (ILS) based on dying mice only (excludes day 40 survivors) for following doses against L1210 Leukemia cell line, day5; type: functional, organism-based
[25] = species: Mus musculus; test: The compound was evaluated for the percentage increase in life span (ILS) based on dying mice only (excludes day 20 survivors) for following doses against L1210 Leukemia cell line, day1; type: functional, organism-based
[26] = tested on: Mus musculus; test: The compound was evaluated for the median survival time (MST) in mice infected with cisplatin sensitive L1210 Leukemia (dose 10 mg/kg, ip), day 1; type: functional, organism-based; parameters: dose 10 mg/kg; summary of the method: as §2
[27] = tested on: Mus musculus; test: The compound was evaluated for the mean body weight change (BWC) in mice infected with cisplatin sensitive L1210 Leukemia (dose 10 mg/kg, ip),day 9; type: functional, organism-based; parameters: dose 10 mg/kg; summary of the method: as §2
[28] = tested on: Mus musculus; test: The compound was evaluated for the median survival time (MST) in mice infected with cisplatin sensitive L1210 Leukemia (dose 80 mg/kg, ip), day 5; type: functional, organism-based; parameters: dose 80 mg/kg; summary of the method: as §2
[29] = tested on: Mus musculus; test: The compound was evaluated for the median survival time (MST) in mice infected with cisplatin sensitive L1210 Leukemia (dose 5 mg/kg, ip), day 1; type: functional, organism-based; parameters: dose 5 mg/kg; summary of the method: as §2
[30] = tested on: Mus musculus; test: The compound was evaluated for the median survival time (MST) in mice infected with cisplatin resistant L1210 Leukemia (dose 15 mg/kg, ip), day 1; type: functional, organism-based; parameters: dose 15 mg/kg; summary of the method: as §4
[31] = tested on: Mus musculus; test: The compound was evaluated for the median survival time (MST) in mice infected with cisplatin resistant L1210 Leukemia (dose 20 mg/kg, ip), day 1; type: functional, organism-based; parameters: dose 20 mg/kg; summary of the method: as §4
[32] = tested on: Mus musculus; test: The compound was evaluated for the mean body weight change (BWC) in mice infected with cisplatin sensitive L1210 Leukemia (dose 10 mg/kg, ip),day 5; type: functional, organism-based; parameters: dose 10 mg/kg; summary of the method: as §2
[33] = tested on: Mus musculus; test: The compound was evaluated for the median survival time (MST) in mice infected with cisplatin sensitive L1210 Leukemia (dose 20 mg/kg, ip), day 5; type: functional, organism-based; parameters: dose 20 mg/kg; summary of the method: as §2
[34] = tested on: Mus musculus; test: The compound was evaluated for the median survival time (MST) in mice infected with cisplatin resistant L1210 Leukemia (dose 5 mg/kg, ip), day 1; type: functional, organism-based; parameters: dose 5 mg/kg; summary of the method: as §4
[35] = species: Mus musculus; test: The compound was evaluated for the percentage increase in life span (ILS) based on dying mice only (excludes day 20 survivors) for following doses against L1210 Leukemia cell line, day5; type: functional, organism-based
[36] = tested on: Mus musculus; test: The compound was evaluated for the mean body weight change (BWC) in mice infected with cisplatin sensitive L1210 Leukemia (dose 80 mg/kg, ip),day 5; type: functional, organism-based; parameters: dose 80 mg/kg; summary of the method: as §2
[37] = tested on: Mus musculus; test: The compound was evaluated for the mean body weight change (BWC) in mice infected with cisplatin sensitive L1210 Leukemia (dose 30 mg/kg, ip),day 1; type: functional, organism-based; parameters: dose 30 mg/kg; summary of the method: as §2
[38] = tested on: Mus musculus; test: The compound was evaluated for the median survival time (MST) in mice infected with cisplatin sensitive L1210 Leukemia (dose 40 mg/kg, ip), day 5; type: functional, organism-based; parameters: dose 40 mg/kg; summary of the method: as §2
[39] = tested on: Mus musculus; test: The compound was evaluated for the mean body weight change (BWC) in mice infected with cisplatin resistant L1210 Leukemia (dose 30 mg/kg, ip),day 1; type: functional, organism-based; parameters: dose 30 mg/kg; summary of the method: as §3
[40] = tested on: Mus musculus; test: The compound was evaluated for the median survival time (MST) in mice infected with cisplatin sensitive L1210 Leukemia (dose 20 mg/kg, ip), day 9; type: functional, organism-based; parameters: dose 20 mg/kg; summary of the method: as §2
[41] = tested on: Mus musculus; test: The compound was evaluated for the median survival time (MST) in mice infected with cisplatin sensitive L1210 Leukemia (dose 10 mg/kg, ip), day 9; type: functional, organism-based; parameters: dose 10 mg/kg; summary of the method: as §2
[42] = species: Mus musculus; test: The compound was evaluated for the percentage increase in life span (ILS) based on dying mice only (excludes day 40 survivors) for following doses against L1210 Leukemia cell line, day9; type: functional, organism-based
[43] = tested on: Mus musculus; test: The compound was evaluated for the mean body weight change (BWC) in mice infected with cisplatin sensitive L1210 Leukemia (dose 20 mg/kg, ip),day 5; type: functional, organism-based; parameters: dose 20 mg/kg; summary of the method: as §2

For “[Bis(aminomethyl)diethylsilane]tetrachloroplatinum(IV)”, the GI50 [1] was 3.02 µM and the TGI [2] was 46.8 µM.

With “[Bis(aminomethyl)dimethylsilane]dichloroplatinum (II) [listing 1 of 2 here]” the “Log LC50” value [3] was > -4.01.

“[Bis(aminomethyl)dimethylsilane]dichloroplatinum (II) [listing 2 of 2 here]” was tested, and the MST [4] was 18 days, the BWC [5] was 0.1 g and the BWC [6] was -2.9 g. The BWC [7] was -0.9 g, the BWC [8] was -1 g and the MST [9] was 16.8 days. It also gave a BWC [10] of -2.7 g, an MST [11] of 14.8 days and an ILS [12] of 152%. For the same substance, the BWC [13] was -0.2 g, the BWC [14] was -0.4 g and the ILS [15] was 109%. The MST [16] was 11.7 days, the ILS [17] was 83% and the MST [18] was 21.5 days. It also gave an MST [19] of 16.3 days, a BWC [20] of -0.4 g and a BWC [21] of -1.7 g. The MST [22] was 6.3 days, the BWC [23] was -4.3 g and the ILS [24] was 248%. The GI50 [1] was 20.4 µM, the ILS [25] was 88% and the MST [26] was 22.5 days and 10.5 days. The BWC [27] was -0.2 g, the MST [28] was 11.8 days and the MST [29] was 21.5 days. It also gave an MST [30] of 18.3 days, an MST [31] of 13.8 days and a BWC [32] of -0.9 g. The MST [33] was 20.5 days, the MST [34] was 12.5 days and the ILS [35] was 138%. The BWC [36] was -3.5 g, the BWC [37] was -1.1 g and the TGI [2] was 83.2 µM. For the same substance, the MST [38] was 30 days, the BWC [39] was -2.5 g and the MST [40] was 22.5 days. The MST [41] was 15.5 days, the ILS [42] was 31% and the BWC [43] was -0.6 g.
